The list is not random: actives were taken first. Their share in the collection is about 1.8%.
CCR6 antag: CCR6 (human) receptor antagonism; P51684; CHO-K1 CCR6 PathHunter beta-arrestin, luminescence, CCL20-stimulated; inhibition, % at 20 µM; hit rate 0.49% among 340,000; AID 493098;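 active = compounds whose inhibition of the agonist-driven luminescence signal at 20 µM reaches about 50%, limit read from the data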;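 also: cells stimulated with CCL20 at 14 nM final; plate controls were DMSO with CCL20 for no effect and DMSO without agonist for full effect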
APJ antagonist: blocks the human apelin receptor APJ | AID 2521 | P35414 | inhibition, % at 20 µM | hit rate 0.32% among 330,000 | CHO-K1 APJ beta-arrestin complementation, luminescence;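 active = inhibition above about 40% at 20 µM, limit read from the data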;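 also: cells challenged with 10 nM apelin-13 agonist together with compound; plate controls were apelin-13 plus DMSO wells for no effect and DMSO wells lacking apelin-13 for full effect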
APJ ag: APJ receptor agonism; activation, % at 20 µM; hit rate 0.11% among 330,000; CHO-K1 APJ PathHunter beta-arrestin, luminescence; 0% DMSO wells, 100% apelin; P35414;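 active = activation more than six SD over the plate average, tested at 20 µM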;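 also: 0% = DMSO alone and 100% = apelin-13 at 10 nM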
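Assay system: engineered CHO-K1 APJ arrestin reporter cells; Amount: 1000 CHO-K1 reporter cells seeded per well; Dosing: one dose, 20 µM compound, 1% DMSO; Times: compound stimulation 90 min at 25 °C, detection 60 min; Measured by: luminescent beta-gal fragment complementation, chemiluminescent substrate; Read-out: APJ–arrestin association signal; Controls: DMSO vs Apelin-13 10 nM.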
CXCR6 block: blocks human CXCR6 beta-arrestin recruitment; O00574; CHO-K1 PathHunter CXCR6 beta-arrestin, luminescence; inhibition, % at 20 µM; hit rate 0.36% among 360,000; in the data active = inhibition above about 34%, passing the limit was not always enough;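 also: antagonist mode with CXCL16 agonist at 10 nM final; 0% = 10 nM CXCL16 with DMSO and 100% = unstimulated wells without agonist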
Beta2AR agonist: activates human beta-2 adrenergic receptor causing internalization; hit rate 0.43% among 340,000; Am2.2-beta2AR cells, FAP receptor internalization, flow cytometry; P07550; response, % (no concentration beside the values);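 active = response above a set limit, near 3 SD of response in nonfluorescent compounds, cut at about 42% in these data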
Target sequence (P07550 whole entry, looked up): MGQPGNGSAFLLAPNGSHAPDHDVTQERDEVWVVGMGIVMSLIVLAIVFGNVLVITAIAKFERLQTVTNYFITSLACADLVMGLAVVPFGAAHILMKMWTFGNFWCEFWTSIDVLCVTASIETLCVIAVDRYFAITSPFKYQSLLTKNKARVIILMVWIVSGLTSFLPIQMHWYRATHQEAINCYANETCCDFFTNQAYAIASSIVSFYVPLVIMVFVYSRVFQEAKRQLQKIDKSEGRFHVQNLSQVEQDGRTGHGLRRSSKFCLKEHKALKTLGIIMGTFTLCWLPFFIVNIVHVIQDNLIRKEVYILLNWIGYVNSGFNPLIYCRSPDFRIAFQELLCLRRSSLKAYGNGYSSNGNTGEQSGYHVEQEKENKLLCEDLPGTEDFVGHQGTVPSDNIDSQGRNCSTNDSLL
EBI2 block: blocks human EBI2 receptor beta-arrestin signaling; P32249; EBI2 beta-arrestin recruitment, luminescence, 7a,25-OHC stimulated; inhibition, % at 5 µM; hit rate 0.81% among 360,000; AID 651636; in the data active = inhibition above about 38%;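 also: enzyme fragment complementation signal reports receptor beta-arrestin coupling in cells; 0% = agonist plus DMSO wells and 100% = wells without agonist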
B2AR ag CP1: agonists of human beta-2 adrenergic receptor. percent response (surface receptor), % at 10 µM. AID 540358. shares compounds with Beta2AR agonist. hit rate 25% among 1,100. Am2.2-beta2AR cells, FAP surface receptor, flow cytometry; active compounds read low;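 active = surface receptor percent response at or below 58%, roughly 3 SD from nonfluorescent compounds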
B2AR FAP counter: flagged in Am2.2 fluorescence counterscreen for beta-2AR agonists. shares compounds with Beta2AR agonist. Am2.2 cells, FAP fluorogen flow cytometry; active compounds read low. calls only at 10 µM. 1,100 tested, under 10 active;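 active = percent response below a set limit in fluorescence channel 1 and below 50% in channel 8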
Numbers without * were called inactive; i = inactive; . = no result shown.

SMILES	CCR6 antag	APJ antagonist	APJ ag	CXCR6 block	Beta2AR agonist	EBI2 block	B2AR ag CP1	B2AR FAP counter
C=CCOC(=O)C1=C(C)NC(SCC(=O)N(CC)CC)=C(C#N)C1c1ccccc1 (configuration not stated)	20	21	4	8	12	12	.	.
CC(C)CN(C(=O)c1ccc2c(c1)OCCO2)c1c(N)n(Cc2ccccc2)c(=O)[nH]c1=O	13	7	-6	1	66*	-7	107	i
CC1(C)C2CCC1(C)C(Nc1ccccc1)C2 (configuration not stated)	19	-8	-3	-8	-1	-4	.	.
COC(=O)c1cc2ccc(OC)cc2c2cc(OC)c(OC)cc12	-11	-12	3	-8	14	-2	.	.
O=C(CNC(=S)NC(=O)c1ccc(F)cc1)c1ccccc1	3	11	-1	9	1	-4	.	.
O=C(c1ccccc1)N1CCN(Cc2ccc3c(c2)OCO3)CC1	-2	7	-3	-1	14	13	.	.
COCCN1C(=O)c2oc3ccccc3c(=O)c2C1c1ccc(OC)c(OC)c1 (configuration not stated)	7	-9	-2	-5	-3	0	.	.
CCCC(=O)N1CCN(c2ccc(NC(=O)c3ccc([N+](=O)[O-])o3)cc2Cl)CC1	1	.	.	-14	42*	11	4.8*	i
CCCCN(C(=O)c1ccc(NC(=O)C(C)C)cc1)c1ccccc1	6	12	1	0	95*	-10	20*	i
O=C1OC(c2ccccc2)(c2ccccc2)c2ccccc21	33	.	.	12	56*	1	66	i
CN(C)CCCn1c(SCC(=O)N2c3ccccc3Sc3ccccc32)nc2ccccc2c1=O	34	.	.	-6	49*	-10	59	i
CCCC[C@@H]1CC2=C(C(=O)OC(C)(C)O2)[C@@H](c2ccc(Cl)cc2)O1	.	.	.	-1	.	7	.	.
CC(C)c1nc2oc3c(N(C)CCO)ncnc3c2c2c1CCC2	0	-28	2	6	-10	-8	148	i
CC(=O)c1ccc(CCCCc2ccc(C(C)=O)cc2)cc1	2	.	.	-13	5	-1	.	.
CN(C)CC(C(=O)c1ccccc1)c1ccccc1 (configuration not stated)	32	15	-3	17	56*	12	82	i
COc1cccc(OCc2nnc(-c3cccs3)o2)c1	.	12	-4	-6	50*	5	58*	i
O=C1CCN(Cc2nnnn2CC2CCCO2)c2ccccc2N1 (configuration not stated)	0	4	-6	-8	42*	-5	105	i
CCC(C)(C)c1ccc(OCCCC[n+]2cccc(C)c2C)c(C(C)(C)CC)c1	8	20	-4	-22	56*	-6	88	i
CCOc1ccccc1C(=O)NCC(=O)OCc1csc(CC(=O)Nc2ccc(C)cc2)n1	6	8	0	-6	85*	1	12*	i
Cc1ccc(-c2nc3ncccc3o2)cc1NC(=O)c1sc2ccccc2c1Cl	-5	-3	-6	-5	45*	5	74	i
O=C(NCc1ccccc1)c1cccc(OCC(=O)N2CCN(C(=O)c3ccco3)CC2)c1	4	14	-3	8	-2	6	.	.
COc1cccc(-c2ccc(NC(=O)C3CCCN(Cc4cnn(C(C)C)c4)C3)cc2)c1 (configuration not stated)	11	-10	9	3	23	-1	85	i
Cc1ccc2c(c1)C1CN(C)CCC1N2C(=O)c1ccccc1NS(=O)(=O)c1cccc(C(F)(F)F)c1 (configuration not stated)	3	11	-2	3	67*	10	104	i
Cn1nnc(NC(=S)NC(=O)c2ccc3ccccc3c2)n1	.	.	.	30	.	1	.	.

Source: PubChem
